We go through one compound from article PMC6287672 (International Journal for Parasitology: Drugs and Drug …, 2018).

What all share (assay): two-electrode voltage clamp, Xenopus oocytes
What all share (format): cell-based

The target of assay [1] is T1, Hco-UNC-49BC (Haemonchus contortus, UniProt D6BK80, H137K).
T1 sequence (D6BK80 22-496 H137K): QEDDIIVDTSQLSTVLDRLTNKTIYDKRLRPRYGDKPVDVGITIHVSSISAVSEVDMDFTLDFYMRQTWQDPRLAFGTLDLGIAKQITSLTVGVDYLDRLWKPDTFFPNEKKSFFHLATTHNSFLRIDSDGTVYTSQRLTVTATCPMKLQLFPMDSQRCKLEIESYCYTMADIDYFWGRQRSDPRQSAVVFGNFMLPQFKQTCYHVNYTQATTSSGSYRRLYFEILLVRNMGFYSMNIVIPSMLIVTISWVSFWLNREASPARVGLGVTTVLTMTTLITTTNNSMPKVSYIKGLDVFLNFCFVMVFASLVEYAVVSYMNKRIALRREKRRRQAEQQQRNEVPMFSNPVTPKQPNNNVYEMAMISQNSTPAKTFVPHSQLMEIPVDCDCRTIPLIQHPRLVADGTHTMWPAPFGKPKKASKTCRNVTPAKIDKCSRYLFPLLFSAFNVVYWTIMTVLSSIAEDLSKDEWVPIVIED
T1 sequence (D6BJF3 22-440 partner): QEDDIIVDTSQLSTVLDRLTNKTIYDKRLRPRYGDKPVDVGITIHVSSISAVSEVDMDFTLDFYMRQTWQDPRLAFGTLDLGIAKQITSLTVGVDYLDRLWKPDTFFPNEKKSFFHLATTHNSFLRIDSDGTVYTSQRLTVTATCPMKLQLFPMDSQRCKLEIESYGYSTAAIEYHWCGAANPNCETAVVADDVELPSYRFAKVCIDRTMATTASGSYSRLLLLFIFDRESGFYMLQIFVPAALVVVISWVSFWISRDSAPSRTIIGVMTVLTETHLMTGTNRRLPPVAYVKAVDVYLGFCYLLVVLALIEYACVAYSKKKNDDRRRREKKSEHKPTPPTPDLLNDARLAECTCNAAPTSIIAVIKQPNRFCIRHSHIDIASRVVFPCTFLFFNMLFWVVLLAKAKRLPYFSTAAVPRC
In a few lines: (§1)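 Oocytes from X. laevis, collagenase-treated in OR-2 (pH 7.5) for 2 h, were co-injected with wild-type or mutant hco-unc-49b cRNA plus wild-type hco-unc-49c cRNA and kept 48 h at 20ᵒC in supplemented ND96. Cells were clamped at −60 mV and GABA in ND96 was perfused, with 1–2 min ND96 washes between doses. Currents were normalised to each oocyte's maximal GABA response and fitted with a variable-slope Hill equation (≥5 oocytes, two batches).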

Assay [2] deals with T2, Hco-UNC-49BC (Haemonchus contortus, UniProt D6BK80, H137A).
T2 sequence (D6BK80 22-496 H137A): T1 sequence (D6BK80 22-496 H137K)
T2 sequence (D6BJF3 22-440 partner): T1 sequence (D6BJF3 22-440 partner)
The procedure, abridged: as §1

Assay [3] has as its target T3, Hco-UNC-49BC (Haemonchus contortus, UniProt D6BK80, D83C).
T3 sequence (D6BK80 22-496 D83C): T1 sequence (D6BK80 22-496 H137K)
T3 sequence (D6BJF3 22-440 partner): T1 sequence (D6BJF3 22-440 partner)
In a few lines: as §1

Assay [4] addresses T4, Hco-UNC-49BC (Haemonchus contortus, UniProt D6BK80).
T4 sequence (D6BK80 22-496): T1 sequence (D6BK80 22-496 H137K)
T4 sequence (D6BJF3 22-440 partner): T1 sequence (D6BJF3 22-440 partner)
In a few lines: as §1

The target in assay [5] is T5, Hco-UNC-49BC (Haemonchus contortus, UniProt D6BK80, R241K).
T5 sequence (D6BK80 22-496 R241K): T1 sequence (D6BK80 22-496 H137K)
T5 sequence (D6BJF3 22-440 partner): T1 sequence (D6BJF3 22-440 partner)
In a few lines: as §1

In assay [6] the target is T6, Hco-UNC-49BC (Haemonchus contortus, UniProt D6BK80, R241A).
T6 sequence (D6BK80 22-496 R241A): T1 sequence (D6BK80 22-496 H137K)
T6 sequence (D6BJF3 22-440 partner): T1 sequence (D6BJF3 22-440 partner)
The procedure, abridged:
as §1

The target of assay [7] is T7, Hco-UNC-49BC (Haemonchus contortus, UniProt D6BK80, E131A).
T7 sequence (D6BK80 22-496 E131A): T1 sequence (D6BK80 22-496 H137K)
T7 sequence (D6BJF3 22-440 partner): T1 sequence (D6BJF3 22-440 partner)
The procedure, abridged:
as §1

The target of assay [8] is T8, Hco-UNC-49BC (Haemonchus contortus, UniProt D6BK80, D83T).
T8 sequence (D6BK80 22-496 D83T): T1 sequence (D6BK80 22-496 H137K)
T8 sequence (D6BJF3 22-440 partner): T1 sequence (D6BJF3 22-440 partner)
The procedure, abridged:
as §1

Assay [9] addresses T9, Hco-UNC-49BC (Haemonchus contortus, UniProt D6BK80, D83N).
T9 sequence (D6BK80 22-496 D83N): T1 sequence (D6BK80 22-496 H137K)
T9 sequence (D6BJF3 22-440 partner): T1 sequence (D6BJF3 22-440 partner)
In a few lines: as §1

Assay [10] deals with T10, Hco-UNC-49BC (Haemonchus contortus, UniProt D6BK80, D83E).
T10 sequence (D6BK80 22-496 D83E): T1 sequence (D6BK80 22-496 H137K)
T10 sequence (D6BJF3 22-440 partner): T1 sequence (D6BJF3 22-440 partner)
The procedure, abridged: as §1

Assay [11] concerns the target T11, Hco-UNC-49BC (Haemonchus contortus, UniProt D6BK80, R159A).
T11 sequence (D6BK80 22-496 R159A): T1 sequence (D6BK80 22-496 H137K)
T11 sequence (D6BJF3 22-440 partner): T1 sequence (D6BJF3 22-440 partner)
The procedure, abridged: as §1

In general, EC50 refers to the concentration giving half of the maximal effect. A lower EC50 goes with greater potency.

As to `NCCCC(=O)O` [GABA], the EC50 stood at 4170 ± 745 µM in assay [1]; 2170 ± 173 µM in assay [2]; 454 ± 47 µM in assay [3]; 68 ± 17 µM in [4]; 3790 ± 435 µM in [5]; 5170 ± 473 µM in assay [6]. In addition, the EC50 in assay [7] was determined as 219 ± 21 µM; in [8] it was 520 ± 34 µM; in assay [9] it was 342 ± 30 µM; in assay [10], 276 ± 37 µM; in assay [11] it was 5470 ± 396 µM.
